Reference: paper PMC5621765 (Nature biomedical engineering, 2017)

Legend:
mouse MMP9 = mouse MMP9 (Mus musculus, UniProt P41245); experiment: Cleavage of substrate by mouse MMP9; format: biochemical
[1] = test system: OVCAR-8 conditioned media; experiment: Cleavage of MMP9 substrate by OVCAR-8 conditioned media; format: biochemical, human
OVCAR-8 tumour nodules = experiment: HE4 blood ELISA in orthotopic OVCAR-8 ovarian cancer model; format: in vivo, mouse; settings: blood biomarker, plasma ELISA; n = 10
Method in brief: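 Female NCr nude mice, 3–4 weeks old, were injected intraperitoneally with 2 × 10⁶ luciferase-expressing OVCAR-8 cells; tumour burden was followed by IVIS luminescence. About 200 μL blood was spiked with EDTA to a final 5 mM and cells were pelleted. Plasma was stored at -20 °C, then HE4 measured by quantikine ELISA per kit protocol.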

Sequence of mouse MMP9 (P41245 108-730): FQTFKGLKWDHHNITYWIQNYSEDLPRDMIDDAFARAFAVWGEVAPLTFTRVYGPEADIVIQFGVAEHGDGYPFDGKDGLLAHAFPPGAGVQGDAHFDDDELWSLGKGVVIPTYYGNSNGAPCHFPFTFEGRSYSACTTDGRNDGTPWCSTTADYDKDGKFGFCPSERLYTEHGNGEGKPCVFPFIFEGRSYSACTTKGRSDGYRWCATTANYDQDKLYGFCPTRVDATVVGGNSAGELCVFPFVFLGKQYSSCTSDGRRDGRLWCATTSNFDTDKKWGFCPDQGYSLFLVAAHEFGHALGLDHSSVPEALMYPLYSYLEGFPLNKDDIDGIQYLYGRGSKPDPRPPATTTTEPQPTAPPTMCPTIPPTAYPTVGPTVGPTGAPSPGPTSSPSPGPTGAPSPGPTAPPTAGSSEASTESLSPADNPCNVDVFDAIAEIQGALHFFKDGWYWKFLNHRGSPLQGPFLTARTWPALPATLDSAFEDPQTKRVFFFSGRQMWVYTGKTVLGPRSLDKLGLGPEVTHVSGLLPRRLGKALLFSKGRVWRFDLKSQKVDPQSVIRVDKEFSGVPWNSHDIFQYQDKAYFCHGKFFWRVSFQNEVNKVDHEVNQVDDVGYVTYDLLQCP

## 5FAM-GGPLGVRGKK(CPQ2)-PEG2-C [MMP9 substrate]
Mouse MMP9
  cleavage by mouse MMP9: cleaves
[1]
  cleavage by OVCAR-8 conditioned media: can cleave

## CNC(=O)[C@@H](NC(=O)[C@H](CC(C)C)[C@H](O)C(=O)NO)C(C)(C)C [Marimistat, reference compound]
[1]
  inhibition of cleavage of MMP9 substrate by OVCAR-8 conditioned media: can be inhibited

B1: HE4: clinical blood biomarker secreted by OVCAR-8 cells, measured by ELISA as comparator diagnostic (protein, UniProt Q14508 31-124, looked up)
WAP four-disulfide core …: EKTGVCPELQADQNCTQECVSDSECADNLKCCSAGCATFCSLPNDKEGSCPQVNINFPQLGLCRDQCQVDSQCPGQMKCCRNGCGKVSCVTPNF
OVCAR-8 tumour nodules
  ROC-AUC at 2-weeks: 0.51
  ROC-AUC at 3-weeks: 0.93
